SMILES strings stand for the structures. Values after ≈ are worked out from the molar mass of the structure shown.

This data set is described as follows: Thermodynamic solubility of the compound in phosphate buffer at pH 7.2 to 7.4 at 1 mg after 48 hrs by shake flask method. As to conditions: read-out: Therm_solubility. It is filed as physicochemical. In short, it runs like this: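 Shake-flask method: 1 mg of solid ground in an agate mortar, taken up in 1.0 mL of a 1:1 mixture of phosphate buffer (pH 7.2–7.4) and EtOH, shaken 48 h at 25 °C. An aliquot was filtered (0.45 µm), the filtrate diluted in CH₃CN and analysed by HPLC-UV at 254 nm. Concentration was calculated from a prior calibration curve and corrected for dilution.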
Turning to `CCCOc1ccc(C[C@@H](Cc2ccccc2)C(=O)O)cc1CNC(=O)c1ccc(C23CC4CC(CC(C4)C2)C3)cc1`, the solubility thermodynamic at 48 h is under 1 µg/mL. `CCCOc1ccc(C[C@@H](Cc2ccccc2)C(=O)O)cc1CNC(=O)c1ccc(N2CCCCCCC2)cc1`: the solubility thermodynamic at 48 h was under 10 µg/mL. The same measure for `CCCOc1ccc(C[C@@H](Cc2ccccc2)C(=O)O)cc1CNC(=O)c1ccc(N2C3CC4CC(C3)CC2C4)cc1`: under 10 µg/mL; for `CCCOc1ccc(C[C@@H](Cc2ccccc2)C(=O)O)cc1CNC(=O)c1ccc(N2C3CCCC2CCC3)cc1`: under 10 µg/mL; for `CCCOc1ccc(C[C@@H](Cc2ccccc2)C(=O)O)cc1CNC(=O)c1ccc(N2CCCC(C)(C)C2)cc1`: under 10 µg/mL.

On to `CCCOc1ccc(C[C@@H](Cc2ccccc2)C(=O)O)cc1CNC(=O)c1ccc(N2CCCCC2)cc1`, for which the solubility thermodynamic at 48 h is 10 µg/mL (≈ 19.4 µM). `CCCOc1ccc(C[C@@H](Cc2ccccc2)C(=O)O)cc1CNC(=O)c1ccc(N2C3CCCC2CC3)cc1`: the solubility thermodynamic at 48 h was 10 µg/mL (≈ 18.5 µM). The same measure for `CCCOc1ccc(C[C@@H](Cc2ccccc2)C(=O)O)cc1CNC(=O)c1ccc(N2CCC(C)(C)CC2)cc1`: under 10 µg/mL. Take `CCCOc1ccc(C[C@@H](Cc2ccccc2)C(=O)O)cc1CNC(=O)c1ccc(N2CC(C)(C)CC(C)(C)C2)cc1`: the solubility thermodynamic at 48 h was under 10 µg/mL. Turning to `CCCOc1ccc(C[C@@H](Cc2ccccc2)C(=O)O)cc1CNC(=O)c1ccc(N2CC3CCC(C3)C2)cc1`, the solubility thermodynamic at 48 h turned out to be 10 µg/mL (≈ 18.5 µM).

The values are drawn from ChEMBL document CHEMBL3351353, “Molecular dynamics study-guided identification of cyclic amine structures as novel hydrophobic tail components of hPPARγ agonists” (Bioorg Med Chem Lett, 2014).
